# Laboratory results reported in ChEMBL document CHEMBL6134796, “Development and Evaluation of Indole-Based Phospholipase D Inhibitors for Lung Cancer Immunotherapy” (J Med Chem, 2025).
# Calls of active or inactive are those of the source. The rule behind the calls is not given here.
# What was measured:
# A549 (human) = test: Cytotoxicity against human A549 cells assessed as decrease in cell growth by WST-1 assay; details: time 2-48 hrs
# A549 [1] = test: Inhibition of cell invasion in human A549 cells measured after 24 hrs by crystal violet staining based light microscopic analysis; format: functional
# [2] = Toxicity in male C57BL/6 mouse assessed as effect on body weight at 10 mg/kg, po measured every other day for 3 weeks; format: organism-based; details: in vivo, 504 h
# Mus musculus [3] = test: In vivo inhibition of KRAS activation in male C57BL/6 mouse allografted with mouse Lewis lung carcinoma cell line assessed as decrease in ERK phosphorylation at 10 mg/kg, po; format: functional, organism-based
# A549 [4] = test: Enhancement of macrophage induced phagocytosis in CFSE labelled human A549 cells assessed as increase on CD11b+CFSE macrophage […] at 5 to 20 uM incubated for 48 hrs by flow cytometric analysis; format: functional, cell-based; details: dose 5-20 µM
# In short: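 A549 cells treated 48 h in RPMI/10% FBS, then labeled with 1 μM CFSE. Co-cultured 1:1 (5 × 10^5 each) with PMA-differentiated THP-1 macrophages in serum-free RPMI for 2 h. After Fc block, stained with PerCP-Cy5.5 anti-CD11b for 20 min at 4 °C. CD11b+CFSE+ fraction measured by flow cytometry.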
# [5] = system: Lewis lung carcinoma cell line; test: Antitumor activity against mouse Lewis lung carcinoma cell line allografted in male C57BL/6 mouse model assessed as reduction in […] expression at 10 mg/kg, po measured every other day for 3 weeks by IHC analysis
# A549 [6] = test: Inhibition of PLD1 F614A mutant (unknown origin) overexpressed in human A549 cells; format: cell-based
# In short: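 A549 cells transfected with wild-type PLD1, PLD1 mutants (L425A, F614A, F789A) or PLD2, then compound-treated. PLD activity measured as [3H]phosphatidylbutanol formed in the presence of 1-butanol after [3H]myristic acid labeling, expressed as % of total lipid cpm. At least three independent experiments.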
# [7] = target: T1, Phospholipase D1 (Mus musculus) (UniProt Q9Z280); test: In vivo inhibition of PLD1 in male C57BL/6 mouse allografted with mouse Lewis lung carcinoma cell line assessed as reduction in CD47 expression at 10 mg/kg, po by immunofluorescence analysis; format: functional, organism-based
# T1 sequence (whole entry): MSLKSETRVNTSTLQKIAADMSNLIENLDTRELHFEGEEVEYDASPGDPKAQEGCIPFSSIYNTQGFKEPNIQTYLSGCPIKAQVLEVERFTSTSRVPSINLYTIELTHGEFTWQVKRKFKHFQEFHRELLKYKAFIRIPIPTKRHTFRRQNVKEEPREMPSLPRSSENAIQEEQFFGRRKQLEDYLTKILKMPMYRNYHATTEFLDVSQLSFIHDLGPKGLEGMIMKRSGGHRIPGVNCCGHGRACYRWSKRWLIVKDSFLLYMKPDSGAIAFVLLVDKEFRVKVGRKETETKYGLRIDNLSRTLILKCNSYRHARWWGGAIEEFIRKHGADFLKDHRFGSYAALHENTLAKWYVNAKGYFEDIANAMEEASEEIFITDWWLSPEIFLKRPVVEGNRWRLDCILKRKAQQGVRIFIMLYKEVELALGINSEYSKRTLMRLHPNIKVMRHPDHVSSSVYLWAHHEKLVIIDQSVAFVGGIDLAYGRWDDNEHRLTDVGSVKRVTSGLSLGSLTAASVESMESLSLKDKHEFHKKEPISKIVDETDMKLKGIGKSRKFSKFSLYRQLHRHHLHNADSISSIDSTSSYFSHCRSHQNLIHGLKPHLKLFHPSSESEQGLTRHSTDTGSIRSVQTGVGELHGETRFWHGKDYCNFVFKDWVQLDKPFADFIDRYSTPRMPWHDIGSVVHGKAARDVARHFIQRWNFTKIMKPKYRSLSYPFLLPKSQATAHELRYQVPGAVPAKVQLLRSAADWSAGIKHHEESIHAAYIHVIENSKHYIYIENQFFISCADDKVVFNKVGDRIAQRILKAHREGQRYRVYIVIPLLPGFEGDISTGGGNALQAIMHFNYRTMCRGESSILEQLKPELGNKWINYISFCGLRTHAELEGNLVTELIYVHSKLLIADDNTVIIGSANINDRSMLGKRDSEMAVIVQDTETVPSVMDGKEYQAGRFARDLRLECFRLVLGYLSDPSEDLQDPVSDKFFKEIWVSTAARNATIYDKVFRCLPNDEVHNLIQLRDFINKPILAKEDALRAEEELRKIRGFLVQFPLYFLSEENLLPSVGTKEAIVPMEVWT
# Mus musculus [8] = test: In vivo inhibition of KRAS activation in male C57BL/6 mouse allografted with mouse Lewis lung carcinoma cell line assessed as decrease in IKBalpha phosphorylation at 10 mg/kg, po; format: functional, organism-based
# [9] = target: T1, Phospholipase D1 (Mus musculus); test: In vivo inhibition of PLD1 in male C57BL/6 mouse allografted with mouse Lewis lung carcinoma cell line assessed as increase in IL-17+ th17 cell population at 10 mg/kg, po by immunofluorescence analysis; format: functional, organism-based
# In short: (§1)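 Same LLC syngeneic C57BL/6 model, 10 mg/kg PO every other day for 3 weeks. Tumor tissues were stained by immunofluorescence for CD80+ and CD163+ cells, CD8+ T cells, and CD4+/IL-17+ and Treg populations. Nuclei were counterstained with 1 μM Hoechst 33342 and imaged by confocal microscopy.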
# [10] = target: T1, Phospholipase D1 (Mus musculus); test: In vivo inhibition of PLD1 in male C57BL/6 mouse allografted with mouse Lewis lung carcinoma cell line assessed as increase in CD8+T cell population at 10 mg/kg, po by immunofluorescence analysis; format: functional, organism-based
# In short: as §1
# [11] = target: T1, Phospholipase D1 (Mus musculus); test: In vivo inhibition of PLD1 in male C57BL/6 mouse allografted with mouse Lewis lung carcinoma cell line assessed as increase in CD80+ pro-inflammatory M1 macrophage population at 10 mg/kg, po by immunofluorescence analysis; format: functional, organism-based
# In short: as §1
# [12] = target: T1, Phospholipase D1 (Mus musculus); test: In vivo inhibition of PLD1 in male C57BL/6 mouse allografted with mouse Lewis lung carcinoma cell line assessed as increase in calreticulin expression at 10 mg/kg, po by immunofluorescence analysis; format: functional, organism-based
# [13] = target: T1, Phospholipase D1 (Mus musculus); test: In vivo inhibition of PLD1 in male C57BL/6 mouse allografted with mouse Lewis lung carcinoma cell line assessed as reduction in PD-L1 expression at 10 mg/kg, po by immunofluorescence analysis; format: functional, organism-based
# A549 [14] = test: Induction of apoptosis in human A549 cells increase in caspase-3 level; format: functional, cell-based
# In short: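 Cells plated at about 40% density and treated at 10 μM for 48 h, with Ac-DEVD-CHO as the caspase-3 inhibitor control. Incubated with 1 μM NucView 488 caspase-3 substrate in PBS for 30 min at room temperature. Stained with 1 μM Hoechst 33342 and fluorescence quantified on a plate reader.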
# [15] = target: T1, Phospholipase D1 (Mus musculus); test: In vivo inhibition of PLD1 in male C57BL/6 mouse allografted with mouse Lewis lung carcinoma cell line assessed as increase in CD4+ cell population at 10 mg/kg, po by immunofluorescence analysis; format: functional, organism-based
# In short: as §1
# A549 [16] = test: Inhibition of cell proliferation in human A549 cells assessed as reduction in Ki-67 expression; format: functional, cell-based
# In short: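 A549 cells immunostained for Ki67 with fluorescent secondary antibody; nuclei counterstained with 1 μM Hoechst 33342; confocal imaging; at least three independent experiments, mean ± SEM.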
structure (smiles),measurement,setting,value
O=C(CCc1c[nH]c2ccccc12)Nc1cc(C(F)(F)F)cc(C(F)(F)F)c1,Activity,A549 (human),Time-dependent-effect
same,inhibition,A549 [1],Active
same,Activity,[2],Non-toxic
same,inhibition,Mus musculus [3],Active
same,Activity,A549 [4],Active
same,Activity,[5],Active
same,inhibition,A549 [6],inactive
same,inhibition,[7],Active
same,inhibition,Mus musculus [8],Active
same,inhibition,[9],Active
same,inhibition,[10],Active
same,inhibition,[11],Active
same,inhibition,[12],Active
same,inhibition,[13],Active
same,Activity,A549 [14],Active
same,inhibition,[15],Active
same,inhibition,A549 [16],Active
